Laboratory results: ChEMBL document CHEMBL2440109, “Synthesis and antimycobacterial activity of isoniazid derivatives from renewable fatty acids” (2013)
≈ marks a conversion by molar mass, not a printed value.

Columns and labels:
Type in all cases: functional
[1] = test system: Mycobacterium tuberculosis; assay: Antimycobacterial activity against isoniazid-resistant Mycobacterium tuberculosis ATCC 35822 harboring katG mutant after 7 days by REMA assay
Summary of the method: (§1)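 MIC by resazurin microtiter assay. Bacteria suspended in sterile water with glass beads, vortexed, turbidity set to McFarland tube 1 (3.2 × 10^6 CFU/mL), then diluted 1:20 in Middlebrook 7H9. Compounds in DMSO, two-fold serial dilutions (100.0-3.2 µg/mL) in 7H9 with 10% OADC. Incubated 37 °C for 7 days, resazurin added, further 2 days at 37 °C. MIC read from colour change.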

[2] = test system: Mycobacterium tuberculosis; assay: Antimycobacterial activity against rifampicin-resistant Mycobacterium tuberculosis ATCC 35338 harboring rpoB His-526-Tir gene mutant after 7 days by REMA assay; summary of the method: as §1
[3] = test system: Mycobacterium tuberculosis; assay: Antimycobacterial activity against isoniazid-resistant Mycobacterium tuberculosis 1896HF harboring inhA mutant after 7 days by REMA assay
Summary of the method: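 MIC by resazurin microtiter assay. Bacteria suspended in sterile water with glass beads, vortexed, turbidity set to McFarland tube 1 (3.2 × 10^6 CFU/mL), then diluted 1:20 in Middlebrook 7H9. Incubated 37 °C for 7 days, resazurin added, further 2 days at 37 °C. MIC read from colour change.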

SMILES	MIC [1] [µg/mL]	MIC [2] [µg/mL]	MIC [3] [µg/mL]
CCCCCCCC/C=C\CCCCCCCC(=O)O [OLEIC ACID]	>100	>100	>100
NNC(=O)c1ccncc1 [ISONIAZID]	2 (≈ 14.6 µM)	0.015 (≈ 0.109 µM)	2 (≈ 14.6 µM)
CCCCCCCC/C=C\CCCCCCCC(=O)NNC(=O)c1ccncc1	0.25 (≈ 0.623 µM)	0.003 (≈ 0.00747 µM)	1.56 (≈ 3.88 µM)
CCCCCCCCCCCCCCCCCC(=O)NNC(=O)c1ccncc1	0.25 (≈ 0.619 µM)	0.003 (≈ 0.00743 µM)	3.12 (≈ 7.73 µM)
CC/C=C\C/C=C\C/C=C\CCCCCCCC(=O)NNC(=O)c1ccncc1	25 (≈ 62.9 µM)	0.03 (≈ 0.0755 µM)	12.5 (≈ 31.4 µM)
CCCCCCCC/C=C\CCCCCCCC(=O)NN [OLEOHYDRAZIDE]	50 (≈ 169 µM)	50 (≈ 169 µM)	>100
CO[C@H]1/C=C/O[C@@]2(C)Oc3c(C)c(O)c4c(O)c(c(/C=N/N5CCN(C)CC5)c(O)c4c3C2=O)NC(=O)/C(C)=C\C=C\[C@H](C)[C@H](O)[C@@H](C)[C@@H](O)[C@@H](C)[C@H](OC(C)=O)[C@@H]1C [RIFAMPIN]	0.03 (≈ 0.0365 µM)	>2	
CCCCCCCCCCCCCCCC(=O)NNC(=O)c1ccncc1	0.125 (≈ 0.333 µM)	0.003 (≈ 0.00799 µM)	0.78 (≈ 2.08 µM)
CCCCCCCC/C=C/CCCCCCCC(=O)NNC(=O)c1ccncc1	>50	0.0019 (≈ 0.00473 µM)	6.25 (≈ 15.6 µM)
CCCCCC[C@@H](O)C/C=C\CCCCCCCC(=O)NNC(=O)c1ccncc1	25 (≈ 59.9 µM)	0.015 (≈ 0.0359 µM)	12.5 (≈ 29.9 µM)
CCCCC/C=C\C/C=C\CCCCCCCC(=O)NNC(=O)c1ccncc1	2 (≈ 5.01 µM)	0.03 (≈ 0.0751 µM)	12.5 (≈ 31.3 µM)
